From ChEMBL document CHEMBL1142242, “Indanylacetic acid derivatives carrying 4-thiazolyl-phenoxy tail groups, a new class of potent PPAR alpha/gamma/delta pan agonists: synthesis, structure-activity relationship, and in vivo efficacy” (J Med Chem, 2007) come the findings set out here.

Experiment [1] concerns Mus musculus. As to the kind of experiment: Increase of plasma HDLc level in female human apoA1 transgenic mouse at 10 mg/kg. On the set-up: dose 10 mg/kg. Type of experiment: functional, organism-based. In a few lines:
(§1)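 hApoA1 transgenic mice, 6 weeks old at purchase, grouped by equal baseline plasma triglyceride; oral dosing once daily for 7 days in 0.5% methylcellulose in water; bled ~24 h after last dose; plasma triglyceride and HDLc by autoanalyzer; mean ± SEM, 6-8 mice.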

In experiment [2] the test system is Mus musculus. As to the kind of experiment: Increase of plasma HDLc level in male human apoA1 transgenic mouse at 10 mg/kg. The class given is functional, organism-based. On the set-up: dose 10 mg/kg. A digest of the protocol: as §1
The test system of experiment [3] is Mus musculus. Nature of the experiment: Reduction of plasma triglyceride level in male human apoA1 transgenic mouse at 10 mg/kg. Type of experiment: functional, organism-based. On the set-up: dose 10 mg/kg. In a few lines:
as §1

The target of experiment [4] is T1, Peroxisome proliferator-activated receptor delta (Homo sapiens, UniProt Q03181).
T1 sequence (Q03181 whole entry): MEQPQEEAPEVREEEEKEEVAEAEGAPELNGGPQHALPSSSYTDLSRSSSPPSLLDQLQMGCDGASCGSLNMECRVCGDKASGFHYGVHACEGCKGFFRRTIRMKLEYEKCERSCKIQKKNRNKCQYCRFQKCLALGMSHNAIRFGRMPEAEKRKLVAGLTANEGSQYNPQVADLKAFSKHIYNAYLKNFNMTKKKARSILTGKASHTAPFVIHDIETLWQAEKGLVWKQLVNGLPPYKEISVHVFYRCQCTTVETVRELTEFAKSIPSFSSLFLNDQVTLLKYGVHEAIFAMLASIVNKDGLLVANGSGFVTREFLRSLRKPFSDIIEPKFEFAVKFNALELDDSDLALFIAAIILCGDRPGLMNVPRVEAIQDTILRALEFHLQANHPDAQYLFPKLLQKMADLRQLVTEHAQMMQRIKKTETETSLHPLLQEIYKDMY
Nature of the experiment: Agonist activity at human PPAR delta by FRET assay. Type of experiment: functional.

Experiment [5] addresses T2, Peroxisome proliferator-activated receptor alpha (Homo sapiens, UniProt Q07869).
T2 sequence (Q07869 whole entry): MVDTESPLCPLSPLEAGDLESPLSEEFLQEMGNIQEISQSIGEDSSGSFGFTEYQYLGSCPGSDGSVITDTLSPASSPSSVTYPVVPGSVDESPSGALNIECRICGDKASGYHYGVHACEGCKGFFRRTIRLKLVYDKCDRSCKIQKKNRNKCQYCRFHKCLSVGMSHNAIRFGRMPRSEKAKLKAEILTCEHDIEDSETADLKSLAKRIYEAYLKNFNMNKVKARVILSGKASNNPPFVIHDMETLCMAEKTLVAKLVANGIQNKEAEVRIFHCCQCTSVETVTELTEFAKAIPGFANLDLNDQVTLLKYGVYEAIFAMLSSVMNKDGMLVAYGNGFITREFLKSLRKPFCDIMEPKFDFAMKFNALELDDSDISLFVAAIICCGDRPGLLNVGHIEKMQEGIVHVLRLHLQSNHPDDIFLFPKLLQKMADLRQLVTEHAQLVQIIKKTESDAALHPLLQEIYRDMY
As to the kind of experiment: Agonist activity at human PPAR alpha by FRET assay. Type of experiment: functional. In a few lines:
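Human PPARα ligand binding domain (GST-tagged) association with biotin-labeled co-activator CBP; Eu-labeled anti-GST antibody and streptavidin-APC; incubated 2 h at rt in buffer with or without compound; fluorescence read at 615 or 655 nm emission, 340 nm excitation.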

In experiment [6] the target is T3, Peroxisome proliferator-activated receptor gamma (Mus musculus, UniProt P37238).
T3 sequence (P37238 whole entry): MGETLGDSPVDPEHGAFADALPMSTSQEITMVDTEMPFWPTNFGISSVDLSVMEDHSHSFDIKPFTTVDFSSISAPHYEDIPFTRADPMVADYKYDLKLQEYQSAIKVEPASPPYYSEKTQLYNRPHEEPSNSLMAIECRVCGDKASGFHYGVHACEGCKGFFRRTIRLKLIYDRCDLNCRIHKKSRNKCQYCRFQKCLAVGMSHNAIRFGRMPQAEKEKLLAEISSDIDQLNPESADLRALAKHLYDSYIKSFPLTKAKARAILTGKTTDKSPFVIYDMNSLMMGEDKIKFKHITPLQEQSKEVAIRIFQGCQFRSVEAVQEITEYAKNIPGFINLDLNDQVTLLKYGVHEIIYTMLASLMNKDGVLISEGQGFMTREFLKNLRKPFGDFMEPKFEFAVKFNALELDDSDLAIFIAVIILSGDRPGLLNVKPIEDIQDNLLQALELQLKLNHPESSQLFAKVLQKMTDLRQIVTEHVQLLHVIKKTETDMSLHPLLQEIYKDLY
Nature of the experiment: Agonist activity at PPAR gamma in mouse 3T3L1 cells assessed as increase in insulin receptor by IRBA. The class given is functional, cell-based, 3T3-L1.

Activity calls are given as the source filed them. The rule behind the calls is not given here. A value given as a limit tells only on which side of the number the result lay.

By EC50 is commonly meant the concentration at which the effect is half-maximal.

As for `Cc1cc(SCc2sc(-c3ccc(C(F)(F)F)cc3)nc2C)ccc1OCC(=O)O`, the result with Mus musculus [1] was Active. Besides, the Activity result in the experiment on Mus musculus [2] and in the experiment with Mus musculus [3] was “Dose-dependent effect” each time.

Take `O=C(O)C[C@@H]1CCc2cc(OCCCOc3ccc4cnoc4c3)ccc21`: the values for the concentration for a half-maximal effect (EC50) in experiment [4], in experiment [5] and in experiment [6] were 0.828 µM, more than 10 µM and more than 10 µM, respectively.

In the case of `CCCc1cc(-c2nc(OC(C)C)cs2)ccc1OCCCOc1ccc2c(c1)CC[C@H]2CC(=O)O`, the figures for the EC50 in experiment [4], in experiment [5] and in experiment [6] were 0.0023 µM, 0.047 µM and 0.045 µM, respectively.

Regarding `CCc1ccc(OCCCOc2ccc3c(c2)CC[C@H]3CC(=O)O)cc1`, the EC50 in experiment [4] amounted to 0.0089 µM; in experiment [5], 1.98 µM; in experiment [6], 6.2 µM.
